The text below walks through data of ChEMBL document CHEMBL3813658, “Texas Native Plants Yield Compounds with Cytotoxic Activities against Prostate Cancer Cells” (J Nat Prod, 2016).

pIC50: −log10 of the molar value. Active and inactive are the calls of the source. The calls are words filed in the database; no cut-off is given here.

Assay [1] in a line: Antiproliferative activity against human PC3 cells after 48 hrs by sulforhodamine B assay. It is filed as functional, cell-based. Particulars: PC-3, 48 h. (Sulforhodamine B stains cellular protein and so reports cell mass.)
Assay [2] can be described thus: Antiproliferative activity against human DU145 cells after 48 hrs by sulforhodamine B assay. It is filed as functional, cell-based. To be noted: DU-145, 48 h. Summed up: (§1)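 Sulforhodamine B assay. DU 145 cells in IMEM/10% FBS and PC-3 cells in RPMI-1640/10% FBS, both kept at 37 °C with 5% CO2, seeded at predetermined densities and left to adhere overnight. Cells exposed 48 h to a concentration range or DMSO vehicle, then TCA-fixed and SRB-stained. Bound dye dissolved in Tris and read at 560 nm.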

The nature of assay [3]: Cell cycle arrest in human DU145 cells assessed as accumulation at G0/G1 phase at 5 times antiproliferative IC50 after 16 to 23 hrs by propidium iodide staining based flow cytometry (reference value: 50.4 +/- […]%). To be noted: DU-145. It is filed as functional.
Assay [4] deals with DU-145. In words: Ratio of IC50 for human PC3 cells to IC50 for human DU145 cells. It is filed as functional.
A short description of assay [5]: Cytotoxicity against human PC3 cells assessed as reduction in cell density at 12.5 uM after 48 hrs by sulforhodamine B assay relative to control. It counts as functional. Particulars: PC-3, 48 h. The gist of the method: as §1
Assay [6] is described as follows: Cytotoxicity against human DU145 cells assessed as reduction in cell density at 12.5 uM after 48 hrs by sulforhodamine B assay relative to control. It is filed as functional. To be noted: DU-145, 48 h. The gist of the method:
as §1

Assay [7] has as its system DU-145. The assay is described as follows: (§2) Inhibition of colony formation in human DU145 cells at antiproliferative IC90 incubated for 4 hrs followed by compound washout measured after 7 to 9 days by crystal violet staining based clonogenic assay relative to control. It counts as functional. Summed up:
(§3)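 DU 145 cells plated at 150 per 60 mm plate and left to adhere about 24 h. Cells treated 4 h at the IC90 concentration, washed with fresh medium, then grown 7−9 days drug-free. Colonies stained with 0.5% crystal violet in 20% methanol, counted by imaging, and compared with vehicle-treated controls.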

Assay [8] is described as follows: Cell cycle arrest in human DU145 cells assessed as accumulation at S phase at 5 times antiproliferative IC50 after 16 to 23 hrs by propidium iodide staining based flow cytometry (reference value: 27.8 +/- 1%). It counts as functional. To be noted: DU-145. The gist of the method:
(§4)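 Cells harvested on ice, stained with Krishan's reagent (propidium iodide), and DNA content read by flow cytometry. Phase percentages derived from DNA histograms. n = 2–3 per compound, n = 5 for vehicle; error bars are SEM.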
(In general: In flow cytometry, cells or beads pass a laser one at a time.)

Assay [9] is described as follows: Cell cycle arrest in human DU145 cells assessed as accumulation at G2/M phase at 5 times antiproliferative IC50 after 16 to 23 hrs by propidium iodide staining based flow cytometry (reference value: 21.8 +/- 1.5%). It is filed as functional. To be noted: DU-145. The gist of the method:
as §4

Assay [10] concerns DU-145. In words: Disruption of mitotic spindle in human DU145 cells assessed as elongated and curved morphology at 5 times antiproliferative IC50 after 16 to 18 hrs by DAPI staining based immunofluorescence microscopy. It is filed as functional, cell-based. The gist of the method:
(§5)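 Cells fixed in ice-cold methanol, then stained with anti-β-tubulin and FITC secondary antibody; DNA stained with DAPI. Spindle morphology, metaphase DNA alignment and interphase microtubules assessed by fluorescence microscopy.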

Assay [11] has as its system DU-145. The assay is described as follows: Effect on interphase microtubule in human DU145 cells at 5 times antiproliferative IC50 after 16 to 18 hrs by DAPI staining based immunofluorescence microscopy. It counts as functional, cell-based. Summed up:
as §5

Assay [12] deals with T1, Mitogen-activated protein kinase; ERK1/ERK2 (Homo sapiens) (UniProt P27361+P28482). The assay is described as follows: Activation of ERK1/2 in human DU145 cells assessed as increase in phosphorylation at Thr202/Tyr204 residue at antiproliferative IC90 after 4 hrs by fluorescence based intracellular signaling array method. It is filed as cell-based. To be noted: DU-145. Summed up: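 PathScan intracellular signaling array with fluorescent read-out. DU 145 cells treated for 4 h; lysates made with cell extraction buffer plus protease inhibitors, as for Western blots. Phospho-Erk1/2 at Thr202/Tyr204 scored.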
T1 sequence (P27361 whole entry, looked up): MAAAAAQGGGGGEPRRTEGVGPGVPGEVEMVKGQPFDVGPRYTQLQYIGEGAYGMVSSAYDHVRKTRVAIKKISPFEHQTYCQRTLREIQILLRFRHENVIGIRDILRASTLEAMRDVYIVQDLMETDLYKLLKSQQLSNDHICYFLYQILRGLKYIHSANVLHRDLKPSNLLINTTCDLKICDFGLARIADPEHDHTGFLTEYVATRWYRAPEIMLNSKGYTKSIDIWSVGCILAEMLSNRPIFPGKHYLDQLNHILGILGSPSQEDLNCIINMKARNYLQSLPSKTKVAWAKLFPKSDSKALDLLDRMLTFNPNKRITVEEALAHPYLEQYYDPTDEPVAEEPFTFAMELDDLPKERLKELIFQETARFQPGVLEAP
T1 sequence (P28482 whole entry, looked up): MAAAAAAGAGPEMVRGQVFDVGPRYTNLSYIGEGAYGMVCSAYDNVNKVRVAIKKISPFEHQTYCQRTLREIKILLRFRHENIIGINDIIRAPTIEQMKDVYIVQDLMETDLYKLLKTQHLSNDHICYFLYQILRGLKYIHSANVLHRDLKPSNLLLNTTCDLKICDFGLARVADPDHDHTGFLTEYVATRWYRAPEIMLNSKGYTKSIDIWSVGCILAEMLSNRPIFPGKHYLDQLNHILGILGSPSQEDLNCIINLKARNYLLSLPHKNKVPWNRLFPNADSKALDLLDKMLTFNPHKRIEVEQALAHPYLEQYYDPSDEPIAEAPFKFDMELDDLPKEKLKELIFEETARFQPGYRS

The target of assay [13] is T1, Mitogen-activated protein kinase; ERK1/ERK2 (Homo sapiens). The assay is described as follows: Increase in ERK1/2 phosphorylation in human DU145 cells at antiproliferative IC90 after 2 to 18 hrs by Western blot analysis. It is filed as cell-based. Particulars: DU-145. The gist of the method: (§6)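 Equal protein run on SDS-PAGE and blotted to membrane. Probed with phospho-p44/42 and total p44/42 antibodies (1:1000) and HRP secondaries (1:5000), then quantified by densitometry.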

A short description of assay [14]: Cytotoxicity against human DU145 cells assessed as reduction in cell density at 61.3 uM after 48 hrs by sulforhodamine B assay relative to control. Particulars: DU-145, 48 h. It counts as functional. The gist of the method:
as §1

Assay [15] is described as follows: Cytotoxicity against human PC3 cells assessed as reduction in cell density at 61.7 uM after 48 hrs by sulforhodamine B assay relative to control. To be noted: PC-3, 48 h. It counts as functional. Summed up: as §1
Assay [16] can be described thus: Cytotoxicity against human DU145 cells assessed as reduction in cell density at 61.7 uM after 48 hrs by sulforhodamine B assay relative to control. It is filed as functional. To be noted: DU-145, 48 h. The gist of the method:
as §1

Assay [17] in a line: as §2. It is filed as functional, DU-145. The gist of the method:
as §3

Assay [18] relates to DU-145. The assay is described as follows: Disruption of mitotic spindle in human DU145 cells assessed as elongated and curved morphology at 2 times antiproliferative IC50 after 16 to 18 hrs by DAPI staining based immunofluorescence microscopy. It counts as functional, cell-based. Summed up:
as §5

Assay [19] relates to DU-145. In words: Disruption of mitotic spindle in human DU145 cells assessed as incorrect alignment of DNA at metaphase at 2 times antiproliferative IC50 after 16 to 18 hrs by DAPI staining based immunofluorescence microscopy. It counts as functional, cell-based. Summed up: as §5
Assay [20] deals with T2, Tubulin (Sus scrofa) (UniProt P02554+P02550). The assay is described as follows: Induction of porcine brain tubulin polymerization at 2 uM incubated for 1 hr by turbidimetric assay. The gist of the method:
(§7)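 Purified porcine brain tubulin (2 mg/mL) in GPEM buffer with 1 mM GTP, polymerized for 1 h at 37 °C with 1% DMSO vehicle or compound at 2 or 20 μM. Turbidity followed as absorbance at 340 nm; initial rate and total polymer assessed.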

The target of assay [21] is T2, Tubulin (Sus scrofa). In words: Induction of porcine brain tubulin polymerization at 20 uM incubated for 1 hr by turbidimetric assay. The gist of the method: as §7
The target in assay [22] is T2, Tubulin (Sus scrofa). In words: Effect on total porcine brain tubulin polymer level at 20 uM incubated for 1 hr by turbidimetric assay. The gist of the method: as §7
Assay [23] in a line: Cytotoxicity against human PC3 cells assessed as reduction in cell density after 48 hrs by sulforhodamine B assay relative to control. It counts as functional, PC-3. The gist of the method:
as §1

Assay [24] in a line: Cytotoxicity against human DU145 cells assessed as reduction in cell density after 48 hrs by sulforhodamine B assay relative to control. It counts as functional, DU-145. Summed up:
as §1

For assay [25], the system named is DU-145. In words: Disruption of mitotic spindle in human DU145 cells assessed as incorrect alignment of DNA at metaphase at 5 times antiproliferative IC50 after 16 to 18 hrs by DAPI staining based immunofluorescence microscopy. It is filed as functional, cell-based. The gist of the method:
as §5

Assay [26] concerns the target T1, Mitogen-activated protein kinase; ERK1/ERK2 (Homo sapiens). The assay is described as follows: Increase in ERK1/2 phosphorylation in human DU145 cells at antiproliferative IC90 up to 2 hrs by Western blot analysis. Particulars: DU-145. It counts as cell-based. The gist of the method: as §6

T2 sequence (P02550 whole entry, looked up): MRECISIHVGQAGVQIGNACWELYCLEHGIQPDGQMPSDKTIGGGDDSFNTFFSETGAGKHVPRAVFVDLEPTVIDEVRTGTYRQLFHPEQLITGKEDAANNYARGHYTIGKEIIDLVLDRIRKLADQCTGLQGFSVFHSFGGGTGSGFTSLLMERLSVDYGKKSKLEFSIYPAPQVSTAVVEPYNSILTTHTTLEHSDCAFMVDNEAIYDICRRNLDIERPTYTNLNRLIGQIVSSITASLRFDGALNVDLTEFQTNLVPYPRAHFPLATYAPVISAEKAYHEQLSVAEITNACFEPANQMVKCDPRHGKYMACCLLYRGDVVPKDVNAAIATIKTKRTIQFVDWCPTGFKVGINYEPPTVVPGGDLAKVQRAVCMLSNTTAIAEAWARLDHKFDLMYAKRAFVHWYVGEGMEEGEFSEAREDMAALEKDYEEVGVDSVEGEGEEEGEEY
T2 sequence (P02554 whole entry, looked up): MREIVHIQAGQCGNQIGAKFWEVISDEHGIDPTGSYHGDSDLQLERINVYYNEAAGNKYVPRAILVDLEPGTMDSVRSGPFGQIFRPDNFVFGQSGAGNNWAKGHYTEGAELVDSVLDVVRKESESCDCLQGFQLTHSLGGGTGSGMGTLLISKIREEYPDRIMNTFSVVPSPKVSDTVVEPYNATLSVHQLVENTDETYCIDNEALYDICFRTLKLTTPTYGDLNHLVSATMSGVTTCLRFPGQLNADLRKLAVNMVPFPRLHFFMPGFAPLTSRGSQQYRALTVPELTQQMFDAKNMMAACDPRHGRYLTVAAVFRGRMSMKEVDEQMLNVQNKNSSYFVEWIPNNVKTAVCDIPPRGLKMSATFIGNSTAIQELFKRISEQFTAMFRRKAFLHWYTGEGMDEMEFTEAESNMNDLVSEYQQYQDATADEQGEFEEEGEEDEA

As to `CC(C)[C@@H]1CC[C@@]2(C)CCC[C@@](C)(O)[C@@H]2[C@@H]1OC(=O)/C=C/c1ccc(O)cc1`, the values for the negative-log IC50 (pIC50) in assay [1] and in [2] were 5.40 and 5.28, respectively. Also, the Activity in [3] was 51.5%; in assay [8] it was 24.9%; in assay [9], 23.5%. Besides, the Ratio IC50 with DU-145 [4] was determined as 0.77. The inhibition at 12.5 µM in [5] and in assay [6] was 84% each time. The inhibition (in general, how much of the control response was suppressed) with DU-145 [7] was “inactive”. In addition, the result (in the assay with DU-145 [10]; in the assay with DU-145 [11]; in [13]) was inactive. Besides, in [12], the result was Active.
Take `CC(C)(O)C(O)Cc1c(O)ccc(C(=O)/C=C/c2ccccc2)c1O` (stereo not drawn): the pIC50 (commonly the IC50 on a negative log10 scale, so that one unit is a factor of ten) in assay [1] was 4.46; in [2], 4.59. Also, the “Ratio IC50” value in the assay on DU-145 [4] is listed as 1.4. For the same compound, in assay [14], the inhibition at 61.3 µM worked out at 46%.
On to `C=C(C)C(O)Cc1c(O)ccc(C(=O)/C=C/c2ccccc2)c1O` (stereo not drawn), for which the pIC50 in assay [1] is 4.96; in assay [2], 5.15. Besides, the results for the Activity in [3], in [8] and in assay [9] were 37.8%, 28.8% and 33.4%, respectively. Further, the Ratio IC50 in the assay with DU-145 [4] worked out at 1.6. The inhibition at 61.7 µM in assay [15] and in assay [16] was 84% each time. Also, the “inhibition (INH)” value in assay [17] is on record as 44%. The result with DU-145 [18], in the assay with DU-145 [19] and on Tubulin (Sus scrofa) [21] was Active. Also, the outcome on Tubulin (Sus scrofa) [20] and on Tubulin (Sus scrofa) [22] was inactive.
Regarding `C=C1C(=O)O[C@H]2C/C(COC(=O)C(C)C)=C/CC[C@]3(C)O[C@H]3[C@@H](O)[C@H]12`, the pIC50 in assay [1] was 5.33; in [2], 5.77. For the same compound, the Activity is 34.4% in [3], 31.2% in [8] and 34.5% in [9]. In the assay with DU-145 [4], the Ratio IC50 amounted to 2.8. Further, the “inhibition (INH)” value in assay [23] was determined as 30%; in [24], 20%; in assay [17] it was 42%. The outcome (in the assay on DU-145 [10]; with DU-145 [25]; in [12]; in assay [13]) was Active. Further, the outcome on Tubulin (Sus scrofa) [20] and at Tubulin (Sus scrofa) [21] was inactive.
As for `C=C(C)C(=O)OC/C1=C\CC[C@]2(C)O[C@H]2[C@@H](O)[C@@H]2C(=C)C(=O)O[C@H]2C1`, the pIC50 in assay [1] is 4.92; in assay [2], 5.43. Moreover, the Activity was found to be 32.8% in [3], 32.7% in assay [8] and 34.5% in assay [9]. The Ratio IC50 with DU-145 [4] is 3.2. Also, the “inhibition (INH)” value in assay [23] was 30%; in [24], 20%; in [17], 23%. For the same compound, the result (in the assay on DU-145 [10]; in the assay on DU-145 [25]; in assay [12]; in assay [26]) was Active. Moreover, the result on Tubulin (Sus scrofa) [20] and on Tubulin (Sus scrofa) [21] was inactive.
For the compound `C=C(C)C(=O)O[C@H]1C/C(C=O)=C\CC/C(C)=C/[C@H]2OC(=O)C(=C)[C@H]12`, the pIC50 is 5.52 in assay [1] and 5.74 in assay [2]. The Activity was 46.4% in assay [3], 27.2% in assay [8] and 26.4% in assay [9]. Moreover, the Ratio IC50 in the assay with DU-145 [4] came out at 1.7. Besides, the “inhibition (INH)” value was determined as 20% in assay [23], 20% in [24] and 98% in assay [17]. The outcome (with DU-145 [10]; in the assay with DU-145 [25]; in assay [12]; in assay [26]) was Active. Moreover, the result (at Tubulin (Sus scrofa) [20]; on Tubulin (Sus scrofa) [21]; in [13]) was inactive.
In turn, `CC(=O)O[C@H]1C(=O)[C@@]2(C)[C@H]([C@H](OC(=O)c3ccccc3)[C@]3(O)C[C@H](OC(=O)[C@H](O)[C@@H](NC(=O)c4ccccc4)c4ccccc4)C(C)=C1C3(C)C)[C@]1(OC(C)=O)CO[C@@H]1C[C@@H]2O` [PACLITAXEL] gave a pIC50 in assay [2] of 8.42.
